Here are results for 19 molecules from ChEMBL document CHEMBL4311931, “Controlling cellular distribution of drugs with permeability modifying moieties” (Medchemcomm, 2019).

A value given as a limit tells only on which side of the number the result lay.

Series [1] in a line: Permeability of compound in 5% DMSO after 7 hrs by PAMPA. The conditions noted are these: read-out: permeability. The class given is ADME.
Series [2] concerns PC-3. Nature of the series: Antiproliferative activity against human PC3 cells assessed as reduction in cell viability by Celltiter-Glo assay. The class given is functional, cell-based. Put shortly:
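PC3 cells from ATCC, authenticated by STR analysis. Viability was read by CellTiter-Glo, and cell EC50 is the geometric mean of at least two duplicate runs.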

For series [3], the target named is T1, Nicotinamide phosphoribosyltransferase (Homo sapiens, UniProt P43490). In words: Displacement of fluorescent labelled OG488 from human full length FLAG-tagged NAMPT (1 to 491 residues) expressed in HEK293-6E cells in absence of PRPP by TR-FRET assay. It counts as cell-based.
T1 sequence (P43490 whole entry, the tested form may be a part): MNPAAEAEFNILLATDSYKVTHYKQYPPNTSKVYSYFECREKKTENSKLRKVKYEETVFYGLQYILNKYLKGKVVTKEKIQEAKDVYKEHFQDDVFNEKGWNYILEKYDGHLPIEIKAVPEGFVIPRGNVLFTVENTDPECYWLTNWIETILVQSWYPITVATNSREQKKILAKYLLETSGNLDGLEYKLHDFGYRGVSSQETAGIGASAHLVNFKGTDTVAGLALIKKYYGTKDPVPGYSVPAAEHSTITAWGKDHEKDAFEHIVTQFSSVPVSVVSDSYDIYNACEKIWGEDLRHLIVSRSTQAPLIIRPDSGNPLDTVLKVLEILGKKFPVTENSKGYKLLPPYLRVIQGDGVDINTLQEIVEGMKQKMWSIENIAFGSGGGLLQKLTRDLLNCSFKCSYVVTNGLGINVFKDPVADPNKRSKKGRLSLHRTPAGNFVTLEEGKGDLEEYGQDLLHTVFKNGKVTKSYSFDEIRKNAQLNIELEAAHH
Series [4] concerns the target T1, Nicotinamide phosphoribosyltransferase. In words: Displacement of fluorescent labelled OG488 from human full length FLAG-tagged NAMPT (1 to 491 residues) expressed in HEK293-6E cells in presence of PRPP by TR-FRET assay. The class given is cell-based.
The target of series [5] is T2, Histamine H3 receptor (Homo sapiens, UniProt Q9Y5N1). Nature of the series: Agonist activity at human H3 receptor expressed in CHOK1 cells incubated for 10 mins by HTRF assay. It counts as cell-based.
T2 sequence (Q9Y5N1 whole entry): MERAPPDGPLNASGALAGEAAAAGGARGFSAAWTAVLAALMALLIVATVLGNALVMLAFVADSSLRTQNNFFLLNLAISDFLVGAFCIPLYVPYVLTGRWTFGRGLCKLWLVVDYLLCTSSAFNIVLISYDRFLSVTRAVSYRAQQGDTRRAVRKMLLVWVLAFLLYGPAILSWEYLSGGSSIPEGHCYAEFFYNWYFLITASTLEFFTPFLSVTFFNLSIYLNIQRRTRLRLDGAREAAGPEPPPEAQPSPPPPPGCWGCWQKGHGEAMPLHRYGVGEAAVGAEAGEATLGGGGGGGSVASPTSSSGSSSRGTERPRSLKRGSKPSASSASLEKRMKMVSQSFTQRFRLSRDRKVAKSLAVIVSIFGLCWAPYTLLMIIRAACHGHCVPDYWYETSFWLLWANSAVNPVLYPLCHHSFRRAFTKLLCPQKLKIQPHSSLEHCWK
Series [6] deals with T2, Histamine H3 receptor. Nature of the series: Antagonist activity at human H3 receptor expressed in CHOK1 cells incubated for 10 mins by HTRF assay. The class given is cell-based.
For series [7], the target named is T2, Histamine H3 receptor. Nature of the series: Displacement of [3H]Nalpha-methylhistamine from recombinant human histamine H3 receptor after 60 mins by scintillation counting method.
Series [8] has as its target Bromodomain-containing protein 2 (Homo sapiens, UniProt P25440). Nature of the series: Inhibition of BRD2 (unknown origin) by TR-FRET assay.
Series [9] concerns the target T3, Bromodomain-containing protein 4 (Homo sapiens, UniProt O60885). Nature of the series: Inhibition of BRD4 (unknown origin) by TR-FRET assay.
Series [10] concerns the target T3, Bromodomain-containing protein 4. Nature of the series: Inhibition of BRD4 in luciferase expressing human […] cells transfected with HPV-E2 assessed as transrepression of HPV-long control region by luciferase reporter assay relative to parent compound. A digest of the protocol:
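In-cell target engagement was read in an engineered H1299-derived luciferase reporter system. Each EC50 is the geometric mean of at least two duplicate runs. The fold change is the ratio to (+)-JQ1.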

In series [11] the target is Bromodomain-containing protein 3 (Homo sapiens, UniProt Q15059). Nature of the series: Inhibition of BRD3 (unknown origin) by TR-FRET assay.
Bromodomain-containing protein 3, sequence (Q15059 whole entry): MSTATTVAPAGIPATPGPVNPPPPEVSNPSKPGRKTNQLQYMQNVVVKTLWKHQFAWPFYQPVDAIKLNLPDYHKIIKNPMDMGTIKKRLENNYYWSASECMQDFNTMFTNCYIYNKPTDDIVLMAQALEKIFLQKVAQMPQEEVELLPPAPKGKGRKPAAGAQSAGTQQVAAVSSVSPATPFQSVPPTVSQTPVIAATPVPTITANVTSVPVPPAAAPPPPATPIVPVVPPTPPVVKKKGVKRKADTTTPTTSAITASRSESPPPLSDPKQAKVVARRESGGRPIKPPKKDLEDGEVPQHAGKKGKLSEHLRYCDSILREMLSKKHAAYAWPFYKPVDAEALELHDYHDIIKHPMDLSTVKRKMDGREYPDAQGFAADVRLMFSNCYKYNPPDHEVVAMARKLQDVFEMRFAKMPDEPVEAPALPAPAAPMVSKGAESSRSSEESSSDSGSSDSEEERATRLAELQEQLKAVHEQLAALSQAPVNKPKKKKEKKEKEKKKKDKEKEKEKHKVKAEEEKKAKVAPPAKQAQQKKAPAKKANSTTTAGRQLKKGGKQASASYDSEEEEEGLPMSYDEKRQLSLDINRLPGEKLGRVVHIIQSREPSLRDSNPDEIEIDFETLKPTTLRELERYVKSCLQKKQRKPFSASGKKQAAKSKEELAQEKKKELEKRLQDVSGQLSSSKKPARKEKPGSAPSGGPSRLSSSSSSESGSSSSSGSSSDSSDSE
Series [12] has as its target T3, Bromodomain-containing protein 4. In words: Inhibition of BRD4 in human MX1 cells assessed as decrease in cell proliferation after 3 days by Celltiter-Glo assay relative to parent compound. It counts as cell-based. A digest of the protocol: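 MX-1 breast cancer cells were treated for a 3-day proliferation assay and read out by CellTiter-Glo. Each EC50 is the geometric mean of at least two duplicate runs. The fold change is the ratio of the result to that of (+)-JQ1.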

Series [13] is described as follows: Ratio of drug concentration in unbound HEK293 cell to media. The note with it: human. The class given is ADME. A digest of the protocol: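 In HEK293 cells, Kpuu combines compound binding (fu,HEK) with intracellular accumulation (Kp, cell-to-media concentration ratio). Values are the geometric mean of at least two duplicate runs.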
For series [14], the target named is T3, Bromodomain-containing protein 4. Nature of the series: Inhibition of BRD4 in human […] cells transfected with HPV-E2 assessed as transrepression of HPV-long control region by luciferase reporter assay. It counts as cell-based.
The test system of series [15] is K562. In words: Antiproliferative activity against human K562 cells assessed as reduction in cell viability by measuring ATP level incubated for 3 days by Celltiter-Glo assay. The class given is functional, cell-based. The conditions noted are these: K562, 72 h. A digest of the protocol: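 K562 cells grown in RPMI 1640 with 50 mM HEPES and 10% FBS at 37 °C in 5% CO2, then plated at 20 000 cells per well. Compounds were log-serially diluted in DMSO, then in RPMI, to final concentrations of 10 000 nM to 0.01 nM. Cells were exposed for 3 days, and total intracellular ATP was read by CellTiter-Glo. IC50 is the geometric mean of at least two duplicate runs.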

Bromodomain-containing protein 2, sequence (P25440 whole entry): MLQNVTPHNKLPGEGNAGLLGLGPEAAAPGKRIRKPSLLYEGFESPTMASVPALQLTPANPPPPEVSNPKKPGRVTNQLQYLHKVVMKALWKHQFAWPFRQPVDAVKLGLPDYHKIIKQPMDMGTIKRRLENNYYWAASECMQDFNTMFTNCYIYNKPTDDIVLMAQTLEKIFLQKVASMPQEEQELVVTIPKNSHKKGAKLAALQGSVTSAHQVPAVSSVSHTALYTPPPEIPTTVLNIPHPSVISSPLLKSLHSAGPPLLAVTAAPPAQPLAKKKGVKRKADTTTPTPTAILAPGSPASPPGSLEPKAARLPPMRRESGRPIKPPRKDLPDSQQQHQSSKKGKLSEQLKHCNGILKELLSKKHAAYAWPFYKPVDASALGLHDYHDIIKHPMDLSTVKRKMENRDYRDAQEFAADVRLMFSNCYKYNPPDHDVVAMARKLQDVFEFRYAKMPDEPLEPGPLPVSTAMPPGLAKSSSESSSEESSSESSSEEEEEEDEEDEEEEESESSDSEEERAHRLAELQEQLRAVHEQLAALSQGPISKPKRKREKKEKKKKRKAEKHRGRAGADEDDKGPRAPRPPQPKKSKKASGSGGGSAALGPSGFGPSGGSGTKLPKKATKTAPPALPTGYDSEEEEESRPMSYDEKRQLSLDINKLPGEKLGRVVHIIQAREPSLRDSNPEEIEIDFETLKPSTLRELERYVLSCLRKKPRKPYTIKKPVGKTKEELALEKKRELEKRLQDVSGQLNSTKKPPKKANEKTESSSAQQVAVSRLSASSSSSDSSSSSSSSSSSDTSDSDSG

For the molecule `NCCOCCOCC(=O)NCc1cccc(C(=O)N2CCC(CCCCNC(=O)/C=C/c3cccnc3)CC2)c1`, in series [1], the Papp at 7 h was determined as 0.016 ×10⁻⁶ cm/s. The IC50 in series [2] was found to be 296 nM. Further, the Ki in series [3] was found to be 60 nM; in series [4] it was 1.9 nM.
For the molecule `O=C(/C=C/c1cccnc1)NCCCCC1CCN(C(=O)c2cccc(CNC(=O)COCCOCCNC(=O)CS(=O)(=O)O)c2)CC1`, the IC50 in series [2] was 7230 nM. For the same molecule, the inhibition constant Ki in series [3] came to 285 nM; in series [4], 7.9 nM.
Turning to `Cc1nn(CCOCCOCCNC(=O)CS(=O)(=O)O)cc1-c1ccc2cc(CCN3CCC[C@H]3C)ccc2n1`, the EC50 in [5] is more than 3000 nM. In series [6], the IC50 came to 45 nM. In series [7], the Ki came out at 5.6 nM.
Consider `CC(C)(C)OC(=O)NCCOCCOCC(=O)NCc1cccc(C(=O)N2CCC(CCCCNC(=O)/C=C/c3cccnc3)CC2)c1`, for which the Papp at 7 h in [1] is 1.2 ×10⁻⁶ cm/s. The IC50 in series [2] was determined as 30.7 nM. Besides, the values for the inhibitory constant (Ki) in series [3] and in series [4] were 14 nM and 0.2 nM, respectively.
Turning to `Cc1sc2c(c1C)C(c1ccc(Cl)cc1)=N[C@@H](CC(=O)NCCOCCOCCNC(=O)CCCCCC1(C)C(/C=C/C=C/C=C3/N(CCCS(=O)(=O)O)c4ccc(S(=O)(=O)O)cc4C3(C)C)=[N+](CCCS(=O)(=O)[O-])c3ccc(S(=O)(=O)O)cc31)c1nnc(C)n1-2` (stereo partly drawn), the 50% inhibitory concentration (IC50) in series [8] was more than 45000 nM; in series [9], 9110 nM; in series [11] it was more than 20500 nM. The fold change (FC) in series [10] and in [12] was more than 50 each time. For the same molecule, the Ratio in series [13] is given as 0.0064. Besides, the concentration for a half-maximal effect (EC50) in [14] was more than 10000 nM.
Take `O=C(/C=C/c1cccnc1)NCCCCC1CCN(C(=O)c2cccc(CNC(=O)COCCOCCNC(=O)C3C(C(=O)O)C(C(=O)O)C3C(=O)O)c2)CC1` (stereo not drawn): the IC50 in series [2] was 7330 nM. Moreover, the results for the Ki in [3] and in series [4] were 359 nM and 5.9 nM, respectively.
Turning to `Cc1nc(Nc2ncc(C(=O)Nc3c(C)cccc3Cl)s2)cc(N2CCN(CCOCCOCCN)CC2)n1`, the Papp at 7 h in [1] was found to be 0.056 ×10⁻⁶ cm/s. Also, the IC50 in series [15] stood at 628 nM.
Regarding `Cc1nn(CCOCCOCCN)cc1-c1ccc2cc(CCN3CCC[C@H]3C)ccc2n1`, in series [1], the Papp at 7 h is 0.0246 ×10⁻⁶ cm/s. For the same molecule, in series [5], the concentration for a half-maximal effect (EC50) is more than 3000 nM. In addition, the half-inhibitory concentration (IC50) in [6] was determined as 1 nM. In addition, the inhibition constant Ki in series [7] came to 0.7 nM.
In the same order, the values of `Cc1nn(CCOCCOCCNC(=O)C2C(C(=O)O)C(C(=O)O)C2C(=O)O)cc1-c1ccc2cc(CCN3CCC[C@H]3C)ccc2n1` (stereo partly drawn) are 0.0131 ×10⁻⁶ cm/s, more than 3000 nM, 150 nM and 25.4 nM.
On to `Cc1nc(Nc2ncc(C(=O)Nc3c(C)cccc3Cl)s2)cc(N2CCN(CCOCCOCCNC(=O)OC(C)(C)C)CC2)n1`, for which the Papp at 7 h in [1] was determined as 0.0065 ×10⁻⁶ cm/s. Further, in [15], the concentration for half-maximal inhibition (IC50) was determined as 1.64 nM.
On to `Cc1nn(CCOCCOCCNC(=O)CCCCCC2(C)C(/C=C/C=C/C=C3/N(CCCS(=O)(=O)O)c4ccc(S(=O)(=O)O)cc4C3(C)C)=[N+](CCCS(=O)(=O)[O-])c3ccc(S(=O)(=O)O)cc32)cc1-c1ccc2cc(CCN3CCC[C@H]3C)ccc2n1` (stereo partly drawn), for which, in [1], the Papp at 7 h is 0.284 ×10⁻⁶ cm/s. In [5], this molecule had an EC50 of 88 nM. The same molecule had an IC50 in series [6] of 13 nM. The inhibition constant Ki in [7] worked out at 1.9 nM.
In the case of `Cc1nn(CCOCCOCCNC(=O)OC(C)(C)C)cc1-c1ccc2cc(CCN3CCC[C@H]3C)ccc2n1`, the Papp at 7 h in [1] was 0.873 ×10⁻⁶ cm/s. In series [5], this molecule yielded an EC50 of more than 3000 nM. Further, in series [6], the IC50 was determined as 41 nM. Also, the Ki in [7] worked out at 1.5 nM.
For the molecule `CC1(CCCCCC(=O)NCCOCCOCC(=O)NCc2cccc(C(=O)N3CCC(CCCCNC(=O)/C=C/c4cccnc4)CC3)c2)C(/C=C/C=C/C=C2/N(CCCS(=O)(=O)O)c3ccc(S(=O)(=O)O)cc3C2(C)C)=[N+](CCCS(=O)(=O)[O-])c2ccc(S(=O)(=O)O)cc21` (stereo not drawn), the IC50 in [2] worked out at 197 nM. In addition, the Ki turned out to be 141 nM in [3] and 1.3 nM in series [4].
In the case of `Cc1sc2c(c1C)C(c1ccc(Cl)cc1)=N[C@@H](CC(=O)NCCOCCOCCNC(=O)OC(C)(C)C)c1nnc(C)n1-2`, the Papp at 7 h in [1] came out at 6.22 ×10⁻⁶ cm/s. The half-maximal inhibitory concentration (IC50) was found to be 35 nM in [8], 526 nM in series [9] and 42 nM in series [11]. Moreover, the results for the fold change (FC) in series [10] and in series [12] were 11.2 and 3.65, respectively. For the same molecule, the Ratio in series [13] amounted to 0.168. Further, the EC50 in [14] is 718 nM.
Turning to `Cc1sc2c(c1C)C(c1ccc(Cl)cc1)=N[C@@H](CC(=O)NCCOCCOCCNC(=O)CS(=O)(=O)O)c1nnc(C)n1-2`, the IC50 in [8] is 78 nM; in series [9], more than 10000 nM; in series [11] it was 78 nM. Further, the fold change (FC) in series [10] and in [12] was more than 50 in each case. Also, the Ratio in series [13] is 0.0219. In [14], the EC50 is more than 10000 nM.
For the molecule `NCc1cccc(C(=O)N2CCC(CCCCNC(=O)/C=C/c3cccnc3)CC2)c1`, the Papp at 7 h in series [1] was determined as 0.092 ×10⁻⁶ cm/s. In addition, in series [2], the 50% inhibitory concentration (IC50) came to 30.2 nM. Besides, the figures for the Ki in series [3] and in series [4] were 55 nM and 1.1 nM, respectively.
`Cc1sc2c(c1C)C(c1ccc(Cl)cc1)=N[C@@H](CC(=O)NCCOCCOCCN)c1nnc(C)n1-2`: in series [1], the Papp at 7 h is 0.0146 ×10⁻⁶ cm/s. For the same molecule, the values for the half-maximal inhibitory concentration (IC50) in [8], in series [9] and in series [11] were 16 nM, 2480 nM and 7 nM, respectively. Also, the fold change (FC) in [10] is more than 50; in series [12], 17.2. Further, the Ratio in series [13] turned out to be 0.0695. Also, the EC50 in [14] is 8490 nM.
Consider `Cc1sc2c(c1C)C(c1ccc(Cl)cc1)=N[C@@H](CC(=O)NCCOCCOCCNC(=O)C1C(C(=O)O)C(C(=O)O)C1C(=O)O)c1nnc(C)n1-2` (stereo partly drawn), for which the results for the IC50 in series [8], in series [9] and in series [11] were 997 nM, more than 10000 nM and 456 nM, respectively. In addition, the fold change (FC) in [10] and in series [12] was more than 50 in each case. In addition, the Ratio in series [13] worked out at 0.0359. Further, the 50% effective concentration (EC50) in series [14] was more than 10000 nM.
Consider `Cc1nc(Nc2ncc(C(=O)Nc3c(C)cccc3Cl)s2)cc(N2CCN(CCOCCOCCNC(=O)CS(=O)(=O)O)CC2)n1`, for which the Papp at 7 h in [1] came out at 0.0274 ×10⁻⁶ cm/s. Besides, in [15], the half-maximal inhibitory concentration (IC50) is 120 nM.
